The results in this text go back to ChEMBL document CHEMBL1124416, “5-(1-piperazinyl)-1H-1,2,4-triazol-3-amines as antihypertensive agents” (1989).

Assay [1] has as its system Rattus norvegicus. Kind of assay: Assessment of antihypertensive activity at 100 mg/kg administered perorally by measuring the heart rate in rats. The assay is classed as functional. The note with it: route oral.
Assay [2] is filed under the species Rattus norvegicus. In kind it is functional, Artery. The conditions noted are these: dose 100 mg/kg; route oral.
Assay [3] has as its system Rattus norvegicus. Kind of assay: The antihypertensive activity was assessed by measuring the heart rate in rats when administered at 50 mg/kg. In kind it is functional. In outline: (§1)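 16-week-old male SH rats (Okamoto) were dosed by oral gavage in 3% starch in normal saline (2 mL/kg), plus an oral saline load of 25 mL/kg. They were redosed at 24 h without the saline load. MABP and HR were taken by direct femoral arterial puncture under local anesthesia 4 h after the second dose. HR was rounded to 10 bpm.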

For assay [4], the system named is Rattus norvegicus. Kind of assay: The antihypertensive activity was assessed by measuring the mean arterial blood pressure in rats when administered at 50 mg/kg. The assay is classed as functional. In outline: as §1

In the assay with Rattus norvegicus [1], `N#Cc1ccc(CN2CCN(c3nc(N)n[nH]3)CC2)cc1` gave an HR of 420 beats min-1. For the same compound, the MABP in the assay filed under Rattus norvegicus [2] came out at 127 mmHg.
The like results for `CN(C)c1ccc(CN2CCN(c3n[nH]c(N)n3)CC2)cc1Br` were, in that order, 320 beats min-1 and 116 mmHg.
Consider `CN(C)c1ccc(CN2CCN(c3n[nH]c(N)n3)CC2)cc1`, for which the figures for the HR in the assay with Rattus norvegicus [1] and with Rattus norvegicus [3] were 380 beats min-1 and 440 beats min-1, respectively. For the same compound, the MABP in the assay listed under Rattus norvegicus [2] was determined as 111 mmHg; with Rattus norvegicus [4], 129 mmHg.
`Nc1n[nH]c(N2CCN(C(c3ccccc3)c3ccc(Cl)cc3)CC2)n1` (stereo unspecified) registered an HR with Rattus norvegicus [1] of 350 beats min-1. In the assay listed under Rattus norvegicus [2], this compound yielded an MABP of 115 mmHg.
Turning to `Nc1n[nH]c(N2CCN(Cc3ccncc3)CC2)n1`, the HR with Rattus norvegicus [1] is given as 380 beats min-1. The compound further returned an MABP in the assay listed under Rattus norvegicus [2] of 142 mmHg.
In the assay on Rattus norvegicus [1], `COc1ccccc1N1CCN(c2n[nH]c(N)n2)CC1` registered an HR of 440 beats min-1. This compound also came in with an MABP in the assay filed under Rattus norvegicus [2] of 157 mmHg.
Compound `Nc1n[nH]c(N2CCN(CC3CCCCC3)CC2)n1` gave an HR in the assay with Rattus norvegicus [1] of 420 beats min-1. In the assay filed under Rattus norvegicus [2], this compound returned an MABP of 123 mmHg.
`CN(C)CCCN1CCN(c2n[nH]c(N)n2)CC1` registered an HR in the assay with Rattus norvegicus [1] of 420 beats min-1. Besides, the MABP in the assay filed under Rattus norvegicus [2] is listed as 140 mmHg.
For `Nc1n[nH]c(N2CCN(CC3CC3)CC2)n1`, the HR in the assay with Rattus norvegicus [1] turned out to be 390 beats min-1. In the assay listed under Rattus norvegicus [2], this compound yielded an MABP of 104 mmHg.
With `Cc1cc(C)c(CN2CCN(c3n[nH]c(N)n3)CC2)c(C)c1`, in the assay with Rattus norvegicus [1], the HR is given as 430 beats min-1. The MABP in the assay listed under Rattus norvegicus [2] stood at 137 mmHg.
The corresponding values for `Cc1ccc(C)c(CN2CCN(c3n[nH]c(N)n3)CC2)c1` are 400 beats min-1 and 139 mmHg.
The like results for `COc1ccc(CN2CCN(c3n[nH]c(N)n3)CC2)c(OC)c1OC` were, in that order, 420 beats min-1 and 147 mmHg.
Turning to `Nc1n[nH]c(N2CCN(CC3CCCC3)CC2)n1`, the HR with Rattus norvegicus [3] turned out to be 440 beats min-1. The MABP was found to be 114 mmHg in the assay listed under Rattus norvegicus [2] and 117 mmHg in the assay on Rattus norvegicus [4].
In the assay on Rattus norvegicus [1], `Nc1n[nH]c(N2CCN(c3ccccn3)CC2)n1` displayed an HR of 430 beats min-1. In the assay filed under Rattus norvegicus [2], this compound displayed an MABP of 133 mmHg.
`CC(c1ccccc1)N1CCN(c2n[nH]c(N)n2)CC1` (stereo unspecified) showed an HR with Rattus norvegicus [1] of 370 beats min-1. In addition, the MABP in the assay listed under Rattus norvegicus [2] is 136 mmHg.
For the compound `Nc1n[nH]c(N2CCN(Cc3c(Cl)cccc3Cl)CC2)n1`, in the assay with Rattus norvegicus [1], the HR is listed as 400 beats min-1. The MABP in the assay filed under Rattus norvegicus [2] came to 140 mmHg.
`Nc1n[nH]c(N2CCN(c3ccc(F)cc3)CC2)n1` registered an HR in the assay with Rattus norvegicus [1] of 420 beats min-1. Moreover, the MABP in the assay filed under Rattus norvegicus [2] amounted to 151 mmHg.
Consider `Nc1n[nH]c(N2CCN(Cc3cccc(C(F)(F)F)c3)CC2)n1`, for which the HR in the assay with Rattus norvegicus [1] was determined as 390 beats min-1. This compound also returned an MABP in the assay filed under Rattus norvegicus [2] of 129 mmHg.
For the compound `Nc1n[nH]c(N2CCN(CCCc3ccccc3)CC2)n1`, the HR in the assay on Rattus norvegicus [1] was found to be 380 beats min-1; in the assay with Rattus norvegicus [3] it was 520 beats min-1. For the same compound, the MABP in the assay filed under Rattus norvegicus [2] amounted to 93 mmHg; in the assay with Rattus norvegicus [4] it was 95 mmHg.
With `CCCCc1ccc(CN2CCN(c3n[nH]c(N)n3)CC2)cc1`, the HR in the assay on Rattus norvegicus [1] worked out at 360 beats min-1. In the assay listed under Rattus norvegicus [2], this compound came in with an MABP of 136 mmHg.
In the assay with Rattus norvegicus [1], `Nc1n[nH]c(N2CCN(C(=O)c3ccc(-c4ccccc4)cc3)CC2)n1` showed an HR of 400 beats min-1. Moreover, in the assay filed under Rattus norvegicus [2], the MABP is given as 138 mmHg.
`Nc1n[nH]c(N2CCN(C/C=C/c3ccccc3)CC2)n1` yielded an HR in the assay with Rattus norvegicus [1] of 430 beats min-1. For the same compound, the MABP in the assay listed under Rattus norvegicus [2] is listed as 101 mmHg.
In the assay with Rattus norvegicus [1], `Nc1n[nH]c(N2CCN(Cc3ccc4ccccc4n3)CC2)n1` displayed an HR of 440 beats min-1. In the assay filed under Rattus norvegicus [2], this compound showed an MABP of 121 mmHg.
The corresponding values for `CN(C)c1ccc(CN2CCN(c3n[nH]c(N)n3)CC2)c(Cl)c1` are 400 beats min-1 and 120 mmHg.
In turn, `CC(=O)N1CCN(c2n[nH]c(N)n2)CC1` displayed an HR with Rattus norvegicus [1] of 440 beats min-1. For the same compound, the MABP in the assay listed under Rattus norvegicus [2] was 142 mmHg.
For the compound `Nc1n[nH]c(N2CCN(c3ccccc3)CC2)n1`, the HR in the assay with Rattus norvegicus [1] was found to be 340 beats min-1. Also, the MABP in the assay filed under Rattus norvegicus [2] turned out to be 128 mmHg.
As to `Cc1ccc(CN2CCN(c3n[nH]c(N)n3)CC2)cc1`, the results for the HR with Rattus norvegicus [1] and in the assay on Rattus norvegicus [3] were 340 beats min-1 and 350 beats min-1, respectively. In addition, the MABP in the assay listed under Rattus norvegicus [2] worked out at 112 mmHg; with Rattus norvegicus [4] it was 70 mmHg.
For `Cc1ccccc1CN1CCN(c2n[nH]c(N)n2)CC1`, in the assay on Rattus norvegicus [1], the HR is given as 410 beats min-1. The compound further gave an MABP in the assay filed under Rattus norvegicus [2] of 131 mmHg.
With `CC(C)(C)c1ccc(CN2CCN(c3n[nH]c(N)n3)CC2)cc1`, the HR in the assay on Rattus norvegicus [1] is reported as 350 beats min-1. In the assay filed under Rattus norvegicus [2], this compound displayed an MABP of 130 mmHg.
`Nc1n[nH]c(N2CCN(C(=O)c3ccco3)CC2)n1` returned an HR in the assay with Rattus norvegicus [1] of 410 beats min-1. Further, the MABP in the assay listed under Rattus norvegicus [2] is reported as 142 mmHg.
The like results for `Nc1n[nH]c(N2CCN(Cc3ccc(F)cc3)CC2)n1` were, in that order, 360 beats min-1 and 97 mmHg.
For `Nc1n[nH]c(N2CCN(Cc3ccccc3F)CC2)n1`, the HR in the assay on Rattus norvegicus [1] was 350 beats min-1; in the assay on Rattus norvegicus [3], 330 beats min-1. Besides, the MABP is on record as 97 mmHg in the assay filed under Rattus norvegicus [2] and 79 mmHg with Rattus norvegicus [4].
`Nc1n[nH]c(N2CCN(Cc3ccc(Cl)c(Cl)c3)CC2)n1` had an HR with Rattus norvegicus [1] of 330 beats min-1. In addition, the MABP in the assay filed under Rattus norvegicus [2] amounted to 95 mmHg.
The corresponding values for `Cc1cccc(CN2CCN(c3n[nH]c(N)n3)CC2)c1` are 440 beats min-1 and 132 mmHg.
Regarding `CC(C)(C)c1ccc(C(=O)N2CCN(c3n[nH]c(N)n3)CC2)cc1`, the HR in the assay with Rattus norvegicus [1] was determined as 400 beats min-1. In the assay filed under Rattus norvegicus [2], this compound had an MABP of 141 mmHg.
Regarding `Nc1n[nH]c(N2CCN(Cc3ccccc3[N+](=O)[O-])CC2)n1`, the HR with Rattus norvegicus [1] was determined as 430 beats min-1. Further, the MABP in the assay listed under Rattus norvegicus [2] came out at 135 mmHg.
For the compound `Nc1n[nH]c(N2CCN(CCCOc3ccccc3)CC2)n1`, the HR with Rattus norvegicus [1] is on record as 310 beats min-1. Moreover, in the assay filed under Rattus norvegicus [2], the MABP came to 89 mmHg.
In the assay on Rattus norvegicus [1], `CC(C)C(=O)N1CCN(c2n[nH]c(N)n2)CC1` gave an HR of 410 beats min-1. The compound further yielded an MABP in the assay filed under Rattus norvegicus [2] of 141 mmHg.
The corresponding values for `Nc1ccc(CN2CCN(c3n[nH]c(N)n3)CC2)cc1` are 380 beats min-1 and 109 mmHg.
Consider `Nc1n[nH]c(N2CCN(Cc3ccc(F)cc3Cl)CC2)n1`, for which the HR with Rattus norvegicus [1] is on record as 410 beats min-1. The compound further displayed an MABP in the assay filed under Rattus norvegicus [2] of 145 mmHg.
Regarding `C=CCN1CCN(c2nc(N)n[nH]2)CC1`, the HR with Rattus norvegicus [1] was found to be 360 beats min-1. The compound further yielded an MABP in the assay listed under Rattus norvegicus [2] of 96 mmHg.
In the case of `COc1cc(CN2CCN(c3n[nH]c(N)n3)CC2)cc(OC)c1OC`, the HR in the assay on Rattus norvegicus [1] is listed as 440 beats min-1. This compound also gave an MABP in the assay listed under Rattus norvegicus [2] of 132 mmHg.
`Nc1n[nH]c(N2CCN(CCNCc3ccncc3)CC2)n1`: the HR in the assay with Rattus norvegicus [1] is given as 440 beats min-1. Also, the MABP in the assay listed under Rattus norvegicus [2] worked out at 144 mmHg.
The compound `Br.Br.Nc1n[nH]c(N2CCNCC2)n1` had an HR in the assay on Rattus norvegicus [1] of 410 beats min-1. Also, in the assay filed under Rattus norvegicus [2], the MABP is reported as 92 mmHg.
On to `Cl.Cl.Nc1n[nH]c(N2CCN(Cc3cccc4ccccc34)CC2)n1`, for which the HR in the assay with Rattus norvegicus [1] is on record as 350 beats min-1. Besides, the MABP in the assay filed under Rattus norvegicus [2] stood at 133 mmHg.
As for `Clc1cccc(Cl)c1NC1=NCCN1` [CLONIDINE], the HR with Rattus norvegicus [1] is 180 beats min-1. In the assay listed under Rattus norvegicus [2], the MABP came to 102 mmHg.
